# Measurements reported in publication PMC11406440 (Food and chemical toxicology : an international journal …, 2024).
# Several values for one entry are separate records, joined by “and”; a condition that tells them apart may be missing. Identical values can stand only once. Entries after “also recorded” stand apart in the source; their conditions may differ.
# Assays:
# dLN cells = assay: Draining lymph node; format: in vivo, B6C3F1 mice; conditions: 28 days
# Method in brief: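 Female B6C3F1 mice (5/group) received 25 μl/ear of acetone vehicle or 1.25, 2.5 or 5% w/v test compound on the dorsal surface of each ear, once daily for 28 days. They were euthanized about 24 h later. Single-cell suspensions were made from both auricular dLNs, half a spleen or one ear pinna. Cells were Fc-blocked (anti-CD16/32), stained with surface antibody cocktails and acquired on an LSR II, with FMO gating controls.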
# ear = assay: Skin; format: in vivo, B6C3F1 mice; conditions: 28 days
# Method in brief: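 Mice were dosed daily on both ears (25 μl/ear; acetone vehicle or 1.25, 2.5, 5% w/v) for 28 days. Half an ear pinna or the caudate liver lobe was homogenized in Buffer RLT, and total RNA was column-isolated with DNase treatment. TaqMan qPCR gave relative fold change (2−ΔΔCT) versus vehicle controls, normalized to β-actin. Liver used 4–5 mice/group, one-way ANOVA/Dunnett or Kruskal-Wallis/Dunn.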
# IgM response to SRBC = assay: Spleen IgM response to SRBC; format: in vivo, B6C3F1 mice; conditions: 10 days
# Method in brief: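 B6C3F1 mice, 5/group, dosed topically on dorsal surface of each ear (25 μl/ear) with acetone vehicle or test compound at 0.625, 1.25, 2.5% w/v once daily for 10 consecutive days. SRBC 7.5 × 10^7 i.v. given 4 days before CO2 euthanasia. Spleen cells plated at 1:30 and 1:120 in agar/DEAE-dextran with SRBC and guinea pig complement, 3 h at 37 °C. Plaques counted per 10^6 cells and per spleen. Mean ± SE.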
# [1] = 28 days of 20 mg/kg/d oral gavage, female mice; ref Narizzano et al., 2021; cited from earlier work
# B6C3F1 mice [2] = assay: Organ and body weights after 28-day dermal exposure; format: in vivo; conditions: 28 days
# Method in brief: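 Female B6C3F1 mice (5/group) were treated topically on both ears (25 μl/ear) with acetone or 1.25, 2.5, 5% w/v test compound once daily for 28 days. They were weighed at necropsy about 24 h after the last dose. Liver, spleen, kidneys and thymus were cleaned of connective tissue and weighed. Organ weights were reported relative to body weight and uncorrected; dose trend was tested.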
# [3] = 14-days of 3 mg/kg/day oral exposure; ref Chang et al., 2018; cited from earlier work
# B6C3F1 mice [4] = assay: Histopathology; format: in vivo; conditions: for Liver: bile, increased, hepatocyte, minimal (incidence) / Liver: hypertrophy, hepatocyte, marked (incidence) / Liver: infiltrate, mononuclear cell, mild (incidence) / Liver: infiltrate, mononuclear cell, minimal (incidence) / Liver: necrosis, mild (incidence) / Liver: necrosis, minimal (incidence) / Liver: pigment macrophage, minimal (incidence) / Spleen: decreased cellularity, lymphocyte, mild (incidence): mice affected of 5
# Method in brief: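 Female B6C3F1 mice (5/group) received 25 μl/ear of acetone vehicle or 1.25–5% w/v test compound daily on both ears for 28 days, with necropsy about 24 h later. Liver, half spleen, half ear pinna and right kidney were fixed in 10% formalin, paraffin-embedded, cut at 5 μm and H&E-stained. A veterinary pathologist scored them per STP guideline, grades 1 (minimal) to 5 (severe).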
smiles,measurement,setting,value
"O=S(=O)(O)C(F)(F)C(F)(F)C(F)(F)C(F)(F)C(F)(F)C(F)(F)F [PFHxS, Perfluorohexane sulfonic acid]",dLN CD4+ T cell number,"dLN cells; 1.25%, 2.5%, and 5% PFHxS",significant decrease
same,dLN CD8+ T cell frequency,"dLN cells; 2.5%, 5% PFHxS",increase
same,dLN eosinophil frequency and number,"dLN cells; 2.5%, 5% PFHxS",increase
same,dLN mean fluorescence intensity of CD86 on B cells,dLN cells; 5% PFHxS,increase
same,dLN mean fluorescence intensity of MHCII on B cells,dLN cells; 5% PFHxS,increase
same,dLN total DC number,dLN cells; 5% PFHxS,increase
same,"Skin Serpine1 gene expression, fold increase",ear; 1.25% PFHxS,3 fold
same,Skin Il-1β gene expression,ear; 1.25-5% PFHxS,no significant changes
same,Skin Pparα gene expression,ear; 1.25-5% PFHxS,no change
same,Skin barrier gene Flg2 expression,ear; 1.25-5% PFHxS,No changes
same,Skin barrier gene Itgbl1 expression,ear; 1.25-5% PFHxS,No changes
same,Skin barrier gene Krt10 expression,ear; 1.25-5% PFHxS,No changes
same,Skin barrier gene Krt14 expression,ear; 1.25-5% PFHxS,No changes
same,"Skin Serpine1 gene expression, fold increase",ear; 2.5% PFHxS,4 fold
same,Skin barrier gene Lor expression,"ear; 2.5%, 5% PFHxS",Increases
same,"Skin Cxcl1 gene expression, fold increase",ear; 5% PFHxS,5 fold
same,"Skin Il-6 gene expression, fold increase",ear; 5% PFHxS,2 fold
same,Skin Pparγ gene expression,ear; 5% PFHxS,decrease
same,Skin Pparδ gene expression,ear; 5% PFHxS,increase
same,"Skin S100a8 gene expression, fold increase",ear; 5% PFHxS,9 fold
same,"Skin Serpine1 gene expression, fold increase",ear; 5% PFHxS,4 fold
same,"Skin Tslp gene expression, fold increase",ear; 5% PFHxS,33 fold
same,Skin barrier gene Flg expression,ear; 5% PFHxS,Increases
same,Decrease in specific IgM activity against SRBC (PFC/10^6 cells) vs vehicle,IgM response to SRBC; 1.25% PFHxS dermal,50.7%
same,Decrease in total IgM activity against SRBC (PFC/spleen) vs vehicle,IgM response to SRBC; 1.25% PFHxS dermal,57.9%
same,Decrease in specific IgM activity against SRBC (PFC/10^6 cells) vs vehicle,IgM response to SRBC; 2.5% PFHxS dermal,49.9%
same,Decrease in total IgM activity against SRBC (PFC/spleen) vs vehicle,IgM response to SRBC; 2.5% PFHxS dermal,60.3%
same,Serum level,[1],35 µg/mL
same,Liver weight (% of body weight) increase vs. vehicle-treated mice,B6C3F1 mice [2]; 1.25% PFHxS dermal,162%
same,Spleen weight (% of body) decrease,B6C3F1 mice [2]; 1.25% PFHxS dermal,25%
same,Mass of kidneys not corrected for body weight,"B6C3F1 mice [2]; 1.25, 2.5, 5% PFHxS dermal",significant decreases
same,Mass of liver not corrected for body weight,"B6C3F1 mice [2]; 1.25, 2.5, 5% PFHxS dermal",significant increases
same,Mass of spleen not corrected for body weight,"B6C3F1 mice [2]; 1.25, 2.5, 5% PFHxS dermal",significant decreases
same,Mass of thymus not corrected for body weight,"B6C3F1 mice [2]; 1.25, 2.5, 5% PFHxS dermal",significant decreases
same,Kidney weight (as % of body weight),B6C3F1 mice [2]; 1.25-5% PFHxS dermal,No change
same,Liver weight (% of body weight) increase vs. vehicle-treated mice,B6C3F1 mice [2]; 2.5% PFHxS dermal,172%
same,Spleen weight (% of body) decrease,B6C3F1 mice [2]; 2.5% PFHxS dermal,37%
same,Thymus weight (% of body) decrease,B6C3F1 mice [2]; 2.5% PFHxS dermal,44%
same,Body weight decrease,B6C3F1 mice [2]; 5% PFHxS dermal,14%
same,Liver weight (% of body weight) increase vs. vehicle-treated mice,B6C3F1 mice [2]; 5% PFHxS dermal,205%
same,Spleen weight (% of body) decrease,B6C3F1 mice [2]; 5% PFHxS dermal,38%
same,Thymus weight (% of body) decrease,B6C3F1 mice [2]; 5% PFHxS dermal,47%
same,Serum concentration,[3],180 µg/mL
same,"Liver: bile, increased, hepatocyte, minimal (incidence)","B6C3F1 mice [4]; 1.25% PFHxS, 28 days",5/5 and 5
same,"Liver: hypertrophy, hepatocyte, marked (incidence)","B6C3F1 mice [4]; 1.25% PFHxS, 28 days",5
same,"Liver: infiltrate, mononuclear cell, mild (incidence)","B6C3F1 mice [4]; 1.25% PFHxS, 28 days",1/5 and 1
same,"Liver: infiltrate, mononuclear cell, minimal (incidence)","B6C3F1 mice [4]; 1.25% PFHxS, 28 days",2/5 and 2
same,"Liver: necrosis, mild (incidence)","B6C3F1 mice [4]; 1.25% PFHxS, 28 days",2/5 and 2
same,"Liver: necrosis, minimal (incidence)","B6C3F1 mice [4]; 1.25% PFHxS, 28 days",3/5 and 3
same,"Liver: pigment macrophage, minimal (incidence)","B6C3F1 mice [4]; 1.25% PFHxS, 28 days",4/5 and 4
same,"Spleen: decreased cellularity, lymphocyte, mild (incidence)","B6C3F1 mice [4]; 1.25% PFHxS, 28 days",2/5 and 2
same,"Liver: bile, increased, hepatocyte, minimal (incidence)","B6C3F1 mice [4]; 2.5% PFHxS, 28 days",5/5 and 5
same,"Liver: hypertrophy, hepatocyte, marked (incidence)","B6C3F1 mice [4]; 2.5% PFHxS, 28 days",5
same,"Liver: infiltrate, mononuclear cell, mild (incidence)","B6C3F1 mice [4]; 2.5% PFHxS, 28 days",0
same,"Liver: infiltrate, mononuclear cell, minimal (incidence)","B6C3F1 mice [4]; 2.5% PFHxS, 28 days",2/5 and 2
same,"Liver: necrosis, mild (incidence)","B6C3F1 mice [4]; 2.5% PFHxS, 28 days",1/5 and 1
same,"Liver: necrosis, minimal (incidence)","B6C3F1 mice [4]; 2.5% PFHxS, 28 days",4/5 and 4
same,"Liver: pigment macrophage, minimal (incidence)","B6C3F1 mice [4]; 2.5% PFHxS, 28 days",5/5 and 5
same,"Spleen: decreased cellularity, lymphocyte, mild (incidence)","B6C3F1 mice [4]; 2.5% PFHxS, 28 days",4/5 and 4
same,"Liver: bile, increased, hepatocyte, minimal (incidence)","B6C3F1 mice [4]; 5% PFHxS, 28 days",5/5 and 5
same,"Liver: hypertrophy, hepatocyte, marked (incidence)","B6C3F1 mice [4]; 5% PFHxS, 28 days",5
same,"Liver: infiltrate, mononuclear cell, mild (incidence)","B6C3F1 mice [4]; 5% PFHxS, 28 days",0
same,"Liver: infiltrate, mononuclear cell, minimal (incidence)","B6C3F1 mice [4]; 5% PFHxS, 28 days",1/5 and 1
same,"Liver: necrosis, mild (incidence)","B6C3F1 mice [4]; 5% PFHxS, 28 days",1/5 and 1
same,"Liver: necrosis, minimal (incidence)","B6C3F1 mice [4]; 5% PFHxS, 28 days",4/5 and 4
same,"Liver: pigment macrophage, minimal (incidence)","B6C3F1 mice [4]; 5% PFHxS, 28 days",4/5 and 4
same,"Spleen: decreased cellularity, lymphocyte, mild (incidence)","B6C3F1 mice [4]; 5% PFHxS, 28 days",5/5 and 5
same,Skin irritation at the site of application,B6C3F1 mice [4]; PFHxS dermal exposure,no skin irritation
same,Skin histopathology at the dosing site,"B6C3F1 mice [4]; PFHxS dermal, 28 days",No microscopic abnormalities; also recorded: no histopathological changes
